From ChEMBL document CHEMBL1137787 (J Med Chem, 2009) come the findings set out here.

Test [1] deals with T1, Metabotropic glutamate receptor 5 (Rattus norvegicus, UniProt P31424). Nature of the test: (§1) Positive allosteric modulator activity at rat mGlu5 receptor expressed in HEK293 cells assessed as potentiation of glutamate-induced response relative to glutamate. Format: cell-based.
Test [2] has as its target Metabotropic glutamate receptor 5 (Rattus norvegicus) (UniProt P31424). Nature of the test: Positive allosteric modulator activity at rat mGlu5 receptor expressed in HEK293 cells assessed as fold shift in glutamate induced response at 10 uM. Format: cell-based.
The target is the same in test [3]. Described as §1. It counts as cell-based.
In test [4] the target is T1, Metabotropic glutamate receptor 5. Nature of the test: Antagonist activity at rat mGlu5 receptor expressed in HEK293 cells assessed as inhibition of glutamate-induced response. It counts as functional, cell-based.
Test [5] has as its target Metabotropic glutamate receptor 5 (Rattus norvegicus) (UniProt P31424). Put plainly: Antagonist activity at rat mGlu5 receptor expressed in HEK293 cells assessed as inhibition of glutamate-induced response at 10 uM. It counts as functional, cell-based. Also on record: scale not given: the % may be the effect or the level left.
Test [6] has as its target Metabotropic glutamate receptor 2 (Homo sapiens, UniProt Q14416). Nature of the test: Antagonist activity at mGlu2 receptor. It counts as functional.
For test [7], the target named is Metabotropic glutamate receptor 1 (Homo sapiens, UniProt Q13255). Nature of the test: Antagonist activity at mGlu1 receptor. It counts as functional.
Test [8] addresses Metabotropic glutamate receptor 4 (Homo sapiens, UniProt Q14833). Nature of the test: Antagonist activity at mGlu4 receptor. It counts as functional.
Test [9] concerns the target Metabotropic glutamate receptor 3 (Homo sapiens, UniProt Q14832). Nature of the test: Antagonist activity at mGlu3 receptor. It counts as functional.
Test [10] concerns Rattus norvegicus. Put plainly: Anxiolytic activity against ip dosed Sprague-Dawley rat Geller-Seifter conflict model assessed as increase in punished response. Format: functional, organism-based. In short, it runs like this: (§2)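 Modified Geller-Seifter conflict schedule with punished and unpunished components. Animals were tested on 1, 3, 10 and 30 mg/kg and on vehicle. Read-out was the number of responses in each component, as mean ± SEM for eighteen animals. Analysis used ANOVA with Newman-Keuls post hoc comparison to vehicle.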

The test system of test [11] is Rattus norvegicus. Nature of the test: Anxiolytic activity against Sprague-Dawley rat Geller-Seifter conflict model assessed as increase punished response rate at 30 mg/kg, ip. Format: functional. To be noted: route intraperitoneal. The method in brief:
as §2

Test [12] addresses Metabotropic glutamate receptor 7 (Homo sapiens, UniProt Q14831). Nature of the test: Antagonist activity at mGlu7 receptor. It counts as functional.
The target of test [13] is Metabotropic glutamate receptor 8 (Homo sapiens, UniProt O00222). Put plainly: Antagonist activity at mGlu8 receptor. Format: functional.
In test [14] the test system is Rattus norvegicus. Put plainly: Antipsychotic activity in Sprague-Dawley rat assessed as reversal of amphetamine-induced hyperlocomotion administered ip 30 mins before amphetamine-challenge. It counts as functional, organism-based. In short, it runs like this: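 Rats were given the test compound i.p. at 3, 10 or 30 mg/kg in 10% Tween 80 vehicle. Thirty minutes later they received amphetamine, 1 mg/kg s.c. Locomotor activity was then measured. Test compound or vehicle alone was also assessed without amphetamine.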

The structures appear in SMILES notation. Active and inactive are the calls of the source. No cut-off for these calls is given here. Some results are limits rather than exact numbers.

T1 sequence (P31424 whole entry): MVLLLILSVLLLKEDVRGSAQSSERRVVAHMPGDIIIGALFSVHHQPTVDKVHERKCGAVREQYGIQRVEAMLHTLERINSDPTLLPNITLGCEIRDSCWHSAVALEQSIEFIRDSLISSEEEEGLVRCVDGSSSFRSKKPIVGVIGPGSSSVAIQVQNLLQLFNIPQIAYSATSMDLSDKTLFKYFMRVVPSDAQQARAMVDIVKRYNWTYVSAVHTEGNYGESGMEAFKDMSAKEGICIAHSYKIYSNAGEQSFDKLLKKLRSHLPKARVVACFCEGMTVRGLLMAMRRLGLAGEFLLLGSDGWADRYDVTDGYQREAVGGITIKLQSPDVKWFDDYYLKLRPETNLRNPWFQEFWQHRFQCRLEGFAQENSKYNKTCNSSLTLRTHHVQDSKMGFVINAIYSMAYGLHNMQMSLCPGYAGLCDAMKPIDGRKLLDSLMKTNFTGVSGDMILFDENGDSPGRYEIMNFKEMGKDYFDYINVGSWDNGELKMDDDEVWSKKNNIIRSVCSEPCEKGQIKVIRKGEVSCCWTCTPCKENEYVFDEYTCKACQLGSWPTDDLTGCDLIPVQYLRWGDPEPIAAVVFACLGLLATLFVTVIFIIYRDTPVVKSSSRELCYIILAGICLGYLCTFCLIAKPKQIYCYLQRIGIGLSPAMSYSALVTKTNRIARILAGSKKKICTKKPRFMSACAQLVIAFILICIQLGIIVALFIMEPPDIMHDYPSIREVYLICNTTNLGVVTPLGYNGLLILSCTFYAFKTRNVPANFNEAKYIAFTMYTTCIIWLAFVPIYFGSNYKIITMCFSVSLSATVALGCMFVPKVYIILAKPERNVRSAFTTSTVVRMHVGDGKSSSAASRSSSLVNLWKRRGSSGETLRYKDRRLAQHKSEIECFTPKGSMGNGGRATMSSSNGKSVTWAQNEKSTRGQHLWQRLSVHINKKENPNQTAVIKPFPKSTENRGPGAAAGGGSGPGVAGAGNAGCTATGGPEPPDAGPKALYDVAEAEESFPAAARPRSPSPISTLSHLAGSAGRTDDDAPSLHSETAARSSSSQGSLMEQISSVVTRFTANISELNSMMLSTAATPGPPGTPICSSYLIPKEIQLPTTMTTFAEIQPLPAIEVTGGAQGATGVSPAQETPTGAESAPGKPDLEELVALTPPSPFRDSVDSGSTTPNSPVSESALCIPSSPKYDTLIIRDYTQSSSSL
Metabotropic glutamate receptor 5 (Rattus norvegicus), sequence (P31424 21-1203 limits assumed): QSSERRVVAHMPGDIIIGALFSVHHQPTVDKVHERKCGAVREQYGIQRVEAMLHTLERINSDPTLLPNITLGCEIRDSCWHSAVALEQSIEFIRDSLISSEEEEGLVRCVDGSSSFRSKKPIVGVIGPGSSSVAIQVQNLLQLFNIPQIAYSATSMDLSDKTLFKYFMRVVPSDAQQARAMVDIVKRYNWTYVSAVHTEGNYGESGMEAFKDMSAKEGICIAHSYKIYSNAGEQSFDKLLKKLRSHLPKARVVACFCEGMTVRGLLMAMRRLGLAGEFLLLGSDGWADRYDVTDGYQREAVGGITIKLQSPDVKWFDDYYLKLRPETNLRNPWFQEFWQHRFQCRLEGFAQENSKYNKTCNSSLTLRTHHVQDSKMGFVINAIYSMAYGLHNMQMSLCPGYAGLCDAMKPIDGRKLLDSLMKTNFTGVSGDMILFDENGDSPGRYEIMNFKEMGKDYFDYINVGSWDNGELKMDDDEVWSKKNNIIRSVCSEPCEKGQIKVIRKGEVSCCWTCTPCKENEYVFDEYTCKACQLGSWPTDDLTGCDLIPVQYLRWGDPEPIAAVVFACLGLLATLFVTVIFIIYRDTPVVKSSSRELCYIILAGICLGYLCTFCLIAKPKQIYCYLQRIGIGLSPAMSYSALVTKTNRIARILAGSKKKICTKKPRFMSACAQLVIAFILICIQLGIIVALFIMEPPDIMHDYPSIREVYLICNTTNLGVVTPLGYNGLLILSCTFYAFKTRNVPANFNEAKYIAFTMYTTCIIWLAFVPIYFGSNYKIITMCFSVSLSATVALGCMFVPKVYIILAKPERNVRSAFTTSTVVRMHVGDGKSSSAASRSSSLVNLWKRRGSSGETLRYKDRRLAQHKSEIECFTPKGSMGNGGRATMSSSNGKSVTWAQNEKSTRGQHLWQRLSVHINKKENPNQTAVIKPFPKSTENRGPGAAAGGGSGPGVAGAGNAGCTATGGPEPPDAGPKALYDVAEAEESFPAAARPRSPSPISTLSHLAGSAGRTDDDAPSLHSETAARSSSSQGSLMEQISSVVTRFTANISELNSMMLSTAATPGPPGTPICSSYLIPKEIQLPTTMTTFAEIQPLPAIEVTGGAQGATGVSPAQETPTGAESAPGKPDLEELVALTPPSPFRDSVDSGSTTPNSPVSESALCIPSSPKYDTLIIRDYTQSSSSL
Metabotropic glutamate receptor 2, sequence (Q14416 whole entry): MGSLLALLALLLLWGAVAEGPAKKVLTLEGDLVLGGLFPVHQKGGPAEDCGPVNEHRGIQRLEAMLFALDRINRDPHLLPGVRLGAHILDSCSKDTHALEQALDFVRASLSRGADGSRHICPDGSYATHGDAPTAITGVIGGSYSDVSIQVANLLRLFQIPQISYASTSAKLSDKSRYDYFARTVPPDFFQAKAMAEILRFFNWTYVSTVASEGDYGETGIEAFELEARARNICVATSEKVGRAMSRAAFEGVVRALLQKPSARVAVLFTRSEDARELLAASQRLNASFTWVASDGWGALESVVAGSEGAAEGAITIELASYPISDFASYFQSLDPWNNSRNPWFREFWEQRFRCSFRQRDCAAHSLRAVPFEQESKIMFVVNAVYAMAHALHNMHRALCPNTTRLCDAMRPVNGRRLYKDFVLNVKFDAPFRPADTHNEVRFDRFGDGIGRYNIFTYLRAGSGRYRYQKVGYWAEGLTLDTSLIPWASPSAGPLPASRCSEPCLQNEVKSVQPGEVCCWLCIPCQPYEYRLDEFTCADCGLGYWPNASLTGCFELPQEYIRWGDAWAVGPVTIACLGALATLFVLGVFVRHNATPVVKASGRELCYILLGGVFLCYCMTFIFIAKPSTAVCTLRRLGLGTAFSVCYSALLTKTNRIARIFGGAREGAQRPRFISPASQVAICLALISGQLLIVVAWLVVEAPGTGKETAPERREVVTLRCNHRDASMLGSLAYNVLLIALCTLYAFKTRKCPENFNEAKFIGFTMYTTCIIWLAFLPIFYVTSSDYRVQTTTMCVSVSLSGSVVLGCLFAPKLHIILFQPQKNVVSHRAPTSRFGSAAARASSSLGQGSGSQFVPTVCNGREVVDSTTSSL
Metabotropic glutamate receptor 7, sequence (Q14831 whole entry): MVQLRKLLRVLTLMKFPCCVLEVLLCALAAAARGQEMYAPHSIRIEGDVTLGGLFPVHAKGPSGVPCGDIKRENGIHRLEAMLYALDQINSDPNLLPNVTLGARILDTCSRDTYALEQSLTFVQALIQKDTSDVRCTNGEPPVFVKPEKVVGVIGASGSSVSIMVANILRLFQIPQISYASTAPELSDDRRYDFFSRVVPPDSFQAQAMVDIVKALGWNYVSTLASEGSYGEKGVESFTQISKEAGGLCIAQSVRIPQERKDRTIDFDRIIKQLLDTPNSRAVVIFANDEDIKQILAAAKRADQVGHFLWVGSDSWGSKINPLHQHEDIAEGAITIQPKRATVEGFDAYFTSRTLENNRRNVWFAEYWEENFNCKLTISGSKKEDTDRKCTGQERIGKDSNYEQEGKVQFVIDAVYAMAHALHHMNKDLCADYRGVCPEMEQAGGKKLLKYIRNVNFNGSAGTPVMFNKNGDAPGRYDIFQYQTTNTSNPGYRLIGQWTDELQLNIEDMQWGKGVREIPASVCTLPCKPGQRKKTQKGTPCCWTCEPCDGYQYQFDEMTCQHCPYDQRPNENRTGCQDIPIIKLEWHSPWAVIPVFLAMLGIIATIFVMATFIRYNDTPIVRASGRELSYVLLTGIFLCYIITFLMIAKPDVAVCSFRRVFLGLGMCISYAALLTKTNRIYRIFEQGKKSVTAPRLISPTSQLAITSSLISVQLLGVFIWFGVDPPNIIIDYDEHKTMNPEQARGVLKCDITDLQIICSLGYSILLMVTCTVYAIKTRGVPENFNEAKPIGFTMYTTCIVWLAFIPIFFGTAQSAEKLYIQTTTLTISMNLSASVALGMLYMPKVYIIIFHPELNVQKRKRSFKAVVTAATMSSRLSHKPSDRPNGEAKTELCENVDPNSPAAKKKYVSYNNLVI
Metabotropic glutamate receptor 8, sequence (O00222 whole entry): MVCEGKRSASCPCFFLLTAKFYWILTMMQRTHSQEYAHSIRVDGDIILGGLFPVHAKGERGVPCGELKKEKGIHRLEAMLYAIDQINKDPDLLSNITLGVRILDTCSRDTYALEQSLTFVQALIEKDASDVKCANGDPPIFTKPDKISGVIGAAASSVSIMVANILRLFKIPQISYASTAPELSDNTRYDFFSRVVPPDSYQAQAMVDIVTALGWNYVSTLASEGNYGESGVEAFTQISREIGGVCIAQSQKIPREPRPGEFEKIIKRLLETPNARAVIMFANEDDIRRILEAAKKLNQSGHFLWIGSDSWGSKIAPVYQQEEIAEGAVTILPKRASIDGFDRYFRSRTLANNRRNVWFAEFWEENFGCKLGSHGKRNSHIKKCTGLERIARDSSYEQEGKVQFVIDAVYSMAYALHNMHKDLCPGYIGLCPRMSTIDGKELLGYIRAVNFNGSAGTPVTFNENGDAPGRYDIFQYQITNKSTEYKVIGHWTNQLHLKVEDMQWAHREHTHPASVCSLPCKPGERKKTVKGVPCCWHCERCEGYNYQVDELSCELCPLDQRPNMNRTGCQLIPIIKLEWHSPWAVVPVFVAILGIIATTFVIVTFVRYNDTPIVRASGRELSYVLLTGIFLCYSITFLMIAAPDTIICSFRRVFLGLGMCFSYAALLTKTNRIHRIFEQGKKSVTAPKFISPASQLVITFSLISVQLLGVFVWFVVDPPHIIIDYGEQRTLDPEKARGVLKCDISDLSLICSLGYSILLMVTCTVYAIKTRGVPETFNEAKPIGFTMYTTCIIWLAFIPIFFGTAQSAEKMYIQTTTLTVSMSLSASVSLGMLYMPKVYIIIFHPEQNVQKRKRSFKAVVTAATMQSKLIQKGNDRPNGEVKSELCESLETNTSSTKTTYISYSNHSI

Regarding `COc1ncc(C#Cc2ccc(C)cc2)cn1`, the concentration giving a half-maximal response (EC50) result in [1] (hek293) is recorded as “Not Active”.
Turning to `CNc1ncc(C#Cc2cccc(C)c2)cn1`, the EC50 in test [1] (read-out: EC50) turned out to be 21.1 nM. The fold change (FC) in test [2] is 5.9.
As to `Cc1ncc(C#Cc2ccccc2)cn1`, the EC50 entry in test [1] (hek293) is recorded as “Not Active”.
The same measure, in the same setting: the value for `CSc1ncc(C#Cc2cccc(C)c2)cn1` was “Not Active”.
On to `CSc1ncc(C#Cc2ccccc2)cn1`, for which the EC50 in [1] (read-out: EC50) was 120 nM. Further, the fold change (FC) in [2] amounted to 11.
For the molecule `COc1ncc(C#Cc2ccccc2)cn1`, the EC50 result in test [1] (hek293) is reported as “Not Active”.
For `Cc1ccc(C#Cc2ncccn2)cc1`, in [3], the outcome was inactive. In addition, in [4] (read-out: IC50), the IC50 was more than 10000 nM.
In the case of `CCOc1ncc(C#Cc2cccc(C)c2)cn1`, the Activity in [5] amounted to 100%. In addition, in test [4] (read-out: IC50), the IC50 came out at 21.1 nM.
`CC(C)(C)c1ncc(C#Cc2ccccc2)cn1`: in [1] (read-out: EC50), the EC50 was determined as 247 nM. Further, the fold change (FC) in [2] came to 6.
The matching figures for `CNc1ncc(C#Cc2ccc(C)cc2)cn1`: 704 nM and 5.7.
In the case of `Cc1cccc(C#Cc2ncccn2)c1`, the IC50 in test [6], in test [7], in test [8], in [9], in test [12] and in test [13] was more than 10 µM each time. Moreover, the IC50 in test [4] (read-out: IC50) is 10.8 nM. The results for the Activity entry (with Rattus norvegicus [10]; in the test with Rattus norvegicus [11]; in test [5]) were “Dose-dependent effect”, 300% and 100%, respectively.
Turning to `C(#Cc1cncnc1)c1ccccc1`, the Activity in test [3] was 29%. Also, the IC50 in test [4] (read-out: IC50) stood at 486 nM.
For `Cc1ccc(C#Cc2cnc(C)nc2)cc1`, in test [1] (hek293), the EC50 entry was “Not Active”.
The same measure, in the same setting: the value for `CSc1ncc(C#Cc2ccc(C)cc2)cn1` was “Not Active”; that for `CCNc1ncc(C#Cc2ccccc2)cn1` was “Not Active”; that for `CCc1ncc(C#Cc2cccc(C)c2)cn1` was “Not Active”.
In the case of `Cc1cccc(C#Cc2cncnc2)c1`, the IC50 in test [4] (read-out: IC50) was determined as 7.5 nM.
Take `C(#Cc1ncccn1)c1ccccc1`: the Activity in test [5] stood at 100%. In [4] (read-out: IC50), the IC50 came out at 195 nM.
Take `CCc1ncc(C#Cc2ccccc2)cn1`: the EC50 entry in test [1] (hek293) is listed as “Not Active”.
With `CNc1ncc(C#Cc2ccccc2)cn1`, the IC50 in test [6], in test [7], in test [9], in [12] and in test [13] was more than 10 µM in each case. Moreover, the EC50 in test [1] (read-out: EC50) was 14.3 nM. Further, the fold change (FC) in [2] was 15. Moreover, in the test on Rattus norvegicus [14], the Activity result is “Dose-dependent effect”.
Regarding `CCc1ncc(C#Cc2ccc(C)cc2)cn1`, the EC50 result in test [1] (hek293) is on record as “Not Active”.
On the same count and under the same terms, then `CCNc1ncc(C#Cc2ccc(C)cc2)cn1`, with “Not Active”.
For the molecule `Cc1ccc(C#Cc2cncnc2)cc1`, in test [2], the fold change (FC) amounted to 4.2.
With `CCOc1ncc(C#Cc2ccccc2)cn1`, the IC50 entry in test [4] (hek293) is “Not Active”.
On to `COc1ncc(C#Cc2cccc(C)c2)cn1`, for which the EC50 result in test [1] (hek293) is “Not Active”.
For `Cc1ccc(C#Cc2cnc(C(C)(C)C)nc2)cc1`, in test [1] (hek293), the EC50 result is on record as “Not Active”.
The same measure, in the same setting: the value for `Cc1cccc(C#Cc2cnc(C(C)(C)C)nc2)c1` was “Not Active”.
For the molecule `CCOc1ncc(C#Cc2ccc(C)cc2)cn1`, the IC50 result in [4] (hek293) is reported as “Not Active”.
`CCNc1ncc(C#Cc2cccc(C)c2)cn1`: the EC50 result in test [1] (hek293) is listed as “Not Active”.
Turning to `Cc1cccc(C#Cc2cnc(C)nc2)c1`, the EC50 entry in test [1] (hek293) is “Not Active”.
